From ChEMBL document CHEMBL4024799, “Synthesis and Biological Characterization of Aryl Uracil Inhibitors of Hepatitis C Virus NS5B Polymerase: Discovery of ABT-072, a trans-Stilbene Analog with Good Oral Bioavailability” (J Med Chem, 2018)
≈ marks a conversion by molar mass, not a printed value. Calls of active or inactive are those of the source. No cut-off for these calls is given here.

Tests used:
[1] = test system: Hepatitis C virus (isolate H77); test: Inhibition of HCV genotype 1a H77 NS5B RNA dependent RNA polymerase C316H mutant assessed as reduction in [3H]UTP incorporation in to RNA preincubated for 15 mins followed by [3H]UTP addition measured after 3 hrs by microbeta scintillation counting method
How it was run: (§1)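 Standard NS5B polymerase inhibition assay using genotype 1a (H77) or 1b (BK) enzyme. RNA product formation was measured as ³H-UTP incorporated into RNA, read by scintillation counting. IC50 was calculated with a standard IC50 equation.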

[2] = Half life in dog at 2.5 mg/kg, po; type: ADME, organism-based, Canis lupus familiaris; details: in vivo
[3] = Ratio of drug level in Sprague-Dawley rat liver to plasma at 5 mg/kg, po after 12 hrs; type: ADME, organism-based
How it was run: (§2)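 Male/female not given; Sprague-Dawley rats, n = 3 per experiment, single 5 mg/kg oral dose given as a solution in DMSO:PEG400 (1:9, v/v). Drug concentrations measured in liver tissue and plasma at 12 h and 24 h post-dose; value reported as the liver-to-plasma concentration ratio.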

[4] = Cmax in Sprague-Dawley rat at 30 mg/kg, po; type: ADME, organism-based; parameters: dose 30 mg/kg, route oral; details: in vivo
How it was run: (§3)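 Sprague-Dawley rats, n = 3 per experiment; solution in DMSO:PEG400 (1:9, v/v) given IV or oral; 5 mg/kg for both routes, and 30 mg/kg oral; plasma t1/2, Vss, clearance, Cmax, AUC and F% determined.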

[5] = Oral bioavailability in Sprague-Dawley rat at 30 mg/kg; type: ADME, organism-based; details: in vivo; how it was run: as §3
[6] = Half life in dog at 2.5 mg/kg, iv; type: ADME, organism-based, Canis lupus familiaris; details: in vivo
[7] = Cmax in human infected with HCV genotype 1 at 160 mg administered once daily for 2 days; type: ADME; parameters: dose 160 mg; details: in vivo
How it was run: (§4)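 HCV GT1-infected patients (N=4) given 160 mg once daily for 2 days; plasma Cmax, AUC and t1/2 determined.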

[8] = Volume of distribution at steady state in dog at 2.5 mg/kg, iv; type: ADME, organism-based, Canis lupus familiaris; details: in vivo, read-out: Vdss
Hepatitis C virus [9] = test: Antiviral activity against HCV genotype 1a H77 infected in human HuH7 cells harboring HCV subgenomic bicistronic replicon after 3 days in presence of 40% human plasma by luciferase reporter gene assay; type: functional, cell-based, Hepacivirus hominis; details: genotype 1a H77, Huh-7, 72 h
How it was run: (§5)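 Subgenomic genotype 1a (H77) or 1b (Con1) replicons carrying firefly luciferase, transfected into Huh-7 cells. Replication inhibition was read as luciferase level in cell lysate on a luminometer and reported as EC50. Runs were done without human plasma or with 40% human plasma added, to assess inhibitor–protein binding.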

[10] = Ratio of drug level in Sprague-Dawley rat liver to plasma at 5 mg/kg, po after 24 hrs; type: ADME, organism-based; how it was run: as §2
[11] = Tmax in human at 160 mg administered as single dose; type: ADME; details: in vivo
[12] = Cmax in human at 80 mg administered as single dose; type: ADME; parameters: dose 80 mg; details: in vivo
How it was run: (§6)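 Single oral doses of 80, 160 or 320 mg in healthy subjects; plasma concentration-time profiles reported as mean (+SD); Cmax and terminal phase half-life derived.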

[13] = Half life in human infected with HCV genotype 1 at 160 mg administered once daily for 2 days; type: ADME; details: in vivo; how it was run: as §4
Hepatitis C virus [14] = test: Antiviral activity against HCV genotype 1a H77 infected in human HuH7 cells harboring HCV subgenomic bicistronic replicon after 3 days by luciferase reporter gene assay; type: functional, cell-based, Hepacivirus hominis; details: genotype 1a H77, Huh-7, 72 h; how it was run: as §5
[15] = Cmax in dog at 30 mg/kg, po; type: ADME, organism-based, Canis lupus familiaris; parameters: dose 30 mg/kg, route oral; details: in vivo
Hepatitis C virus [16] = test: Antiviral activity against HCV genotype 1 infected in human assessed as sustained virologic response at 400 mg administered once daily in combination with ABT-450/r and ribavirin; type: functional, Hepacivirus hominis
How it was run: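 GT1-infected adults given 400 mg once daily together with ABT-450/ritonavir and ribavirin; sustained virologic response assessed 24 weeks after treatment.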

[17] = Volume of distribution at steady state in Sprague-Dawley rat at 5 mg/kg, iv; type: ADME, organism-based; details: in vivo, read-out: Vdss
How it was run: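 Sprague-Dawley rats, n = 3 per experiment, each given a 5 mg/kg intravenous dose. The compound was formulated as a solution in DMSO:PEG400 (1:9, v/v). Plasma concentration–time data were used to derive pharmacokinetic parameters, including Vss.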

[18] = Terminal half life in human at 320 mg administered as single dose; type: ADME; details: in vivo, read-out: beta t1/2 (converted); how it was run: as §6
Plasma = test: Drug level in po dosed Sprague-Dawley rat plasma up to 24 hrs; type: ADME, organism-based; details: in vivo
How it was run: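 Sprague-Dawley rats given oral doses; liver tissue and plasma levels measured at 12 and 24 h; liver:plasma ratio calculated.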

[19] = Tmax in human at 320 mg administered as single dose; type: ADME; details: in vivo
[20] = AUC (infinity) in human at 160 mg administered as single dose; type: ADME; parameters: dose 160 mg, time infinity; details: in vivo; how it was run: as §6
Rattus norvegicus = test: AUC in Sprague-Dawley rat at 5 mg/kg, iv; type: ADME, organism-based; details: in vivo; how it was run: as §3
[21] = Oral bioavailability in dog at 2.5 mg/kg; type: ADME, organism-based, Canis lupus familiaris; details: in vivo
[22] = Ratio of drug level in dog liver to plasma at 2.5 mg/kg, po after 24 hrs; type: ADME, organism-based, Canis lupus familiaris
Hepatitis C virus [23] = test: Antiviral activity against HCV genotype 1 infected in human assessed as decrease in viral RNA load at 160 mg administered once daily for 2 days; type: functional, Hepacivirus hominis
How it was run: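 HCV GT1-infected patients (N=4) given 160 mg once daily for 2 days; read-out was least squares mean maximum decrease from baseline in HCV RNA (log10 IU/mL).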

[24] = Inhibition of HCV genotype 2a NS5B RNA dependent RNA polymerase assessed as reduction in [3H]UTP incorporation in to RNA preincubated for 15 mins followed by [3H]UTP addition measured after 3 hrs by microbeta scintillation counting method; parameters: species or system Hepatitis C virus subtype 2a
[25] = Half life in Sprague-Dawley rat at 30 mg/kg, po; type: ADME, organism-based; details: in vivo; how it was run: as §3
[26] = test system: Hepatitis C virus (isolate BK); test: Inhibition of HCV genotype 1b BK NS5B RNA dependent RNA polymerase M414T mutant assessed as reduction in [3H]UTP incorporation in to RNA preincubated for 15 mins followed by [3H]UTP addition measured after 3 hrs by microbeta scintillation counting method; how it was run: as §1
Canis familiaris = test: AUC in dog at 2.5 mg/kg, po; type: ADME, organism-based, Canis lupus familiaris; details: in vivo
[27] = Half life in Sprague-Dawley rat at 5 mg/kg, po; type: ADME, organism-based; details: in vivo; how it was run: as §3
[28] = Oral bioavailability in dog at 30 mg/kg; type: ADME, organism-based, Canis lupus familiaris; details: in vivo
[29] = Cmax in human at 160 mg administered as single dose; type: ADME; parameters: dose 160 mg; details: in vivo; how it was run: as §6
[30] = Aqueous solubility of the compound at pH 7.2; type: physicochemical; details: buffer, read-out: solubility
[31] = Terminal half life in human at 160 mg administered as single dose; type: ADME; details: in vivo, read-out: beta t1/2 (converted); how it was run: as §6
[32] = Half life in Sprague-Dawley rat at 5 mg/kg, iv; type: ADME, organism-based; details: in vivo; how it was run: as §3
[33] = Inhibition of HCV genotype 3a NS5B RNA dependent RNA polymerase assessed as reduction in [3H]UTP incorporation in to RNA preincubated for 15 mins followed by [3H]UTP addition measured after 3 hrs by microbeta scintillation counting method; parameters: species or system Hepatitis C virus subtype 3a
[34] = Plasma clearance in dog at 2.5 mg/kg, iv; type: ADME, organism-based, Canis lupus familiaris
Hepatitis C virus [35] = test: Antiviral activity against HCV genotype 1b Con1 infected in human HuH7 cells harboring HCV subgenomic bicistronic replicon after 3 days by luciferase reporter gene assay; type: functional, cell-based, Hepacivirus hominis; details: genotype 1b Con1, Huh-7, 72 h; how it was run: as §5
[36] = Ratio of drug level in dog liver to plasma at 2.5 mg/kg, po after 12 hrs; type: ADME, organism-based, Canis lupus familiaris

## COc1c(/C=C/c2ccc(NS(C)(=O)=O)cc2)cc(-n2ccc(=O)[nH]c2=O)cc1C(C)(C)C [ABT-072]
[1]
  inhibition: inactive
[2]
  half-life: 5.4 h
[3]
  Kp at 12 h: 71
[4]
  Cmax: 2000 ng/mL
[5]
  bioavailability: 63%
[6]
  half-life: 5.5 h
[7]
  Cmax: 415 ng/mL
[8]
  Vd: 1.5 L/kg
Hepatitis C virus [9]
  EC50: 19 nM
[10]
  Kp at 24 h: 46
[11]
  Tmax: 6.8 h
[12]
  Cmax: 180 ng/mL
[13]
  half-life: 8.56 h
Hepatitis C virus [14]
  EC50: 1.1 nM
[15]
  Cmax: 7560 ng/mL
Hepatitis C virus [16]
  Activity: 91%
[17]
  Vd: 3.7 L/kg
[18]
  half-life: 7.01 h
Plasma
  Drug uptake: Dose-dependent effect
[19]
  Tmax: 8.8 h
[20]
  AUC(0-inf): 4640 ng·h/mL
Rattus norvegicus
  AUC: 5730 ng·h/mL
[21]
  bioavailability: 86%
[22]
  Kp at 24 h: 10
Hepatitis C virus [23]
  Activity: 1.18 log10IU/ml
[24]
  IC50: 23000 nM
[25]
  half-life: 3.5 h
[26]
  inhibition: inactive
Canis familiaris
  AUC: 14400 ng·h/mL
[27]
  half-life: 3.1 h
[28]
  bioavailability: 61%
[29]
  Cmax: 303 ng/mL
[30]
  solubility: 20.7 µM (≈ 9.72 µg/mL)
[31]
  half-life: 7.63 h
[32]
  half-life: 2.9 h
[33]
  IC50: 3000 nM
[34]
  clearance: 2.5 mL/min/kg
Hepatitis C virus [35]
  EC50: 0.3 nM
[36]
  Kp at 12 h: 11
